In data set [1] the target is T1, Mitogen-activated protein kinase 14 (Homo sapiens, UniProt Q16539). The data set can be described thus: Inhibition of recombinant human full-length N-terminal GST-tagged p38alpha MAPK expressed in baculovirus infected Sf9 insect cells using p38 peptide as substrate preincubated for 15 mins followed by substrate addition and measured after 60 mins by ADP-glo assay.

Data set [2] has as its target T1, Mitogen-activated protein kinase 14. Nature of the data set: Inhibition of NanoBRET kinase tracer K4 binding to full-length human C-terminal NanoLuc-tagged p38alpha MAPK expressed in HEK293T cells incubated for 2 hrs by NanoBRET NanoGlo substrate based NanoBRET assay. Type of data set: cell-based, HEK-293T. In a few lines: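 Cellular reporter-displacement NanoBRET format, run in intact cells where the competing substrate ATP is present at cellular concentrations. The result is reported as an IC50.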

The target is the same in data set [3]. The data set can be described thus: Inhibition of p38alpha MAPK in human whole blood assessed as reduction in LPS-induced TNFalpha production preincubated for 2.5 hrs followed by LPS stimulation by ELISA. Type of data set: tissue-based.
Data set [4] has the same target. Nature of the data set: Inhibition of p38alpha MAPK (unknown origin) assessed as target residence time using ATF2 as substrate preincubated for 1 hr followed by jump dilution in presence of substrate and measured every 3 mins for 4 hrs by TR-FRET assay.
The nature of data set [5]: Drug metabolism in human liver microsomes assessed as oxidation at 100 uM measured after 180 mins in presence of NADPH generating system by LC-MS/MS analysis. Type of data set: ADME, Microsome. The conditions noted are these: 3 h. On the technique in general: Liver microsomes are vesicles of endoplasmic reticulum, rich in cytochrome P450 enzymes.
Data set [6] can be described thus: Stability of the compound in human liver microsomes at 100 uM measured after 180 mins in presence of NADPH generating system by LC-MS/MS analysis. The format is ADME, Microsome. The conditions noted are these: 3 h.

T1 sequence (Q16539 whole entry): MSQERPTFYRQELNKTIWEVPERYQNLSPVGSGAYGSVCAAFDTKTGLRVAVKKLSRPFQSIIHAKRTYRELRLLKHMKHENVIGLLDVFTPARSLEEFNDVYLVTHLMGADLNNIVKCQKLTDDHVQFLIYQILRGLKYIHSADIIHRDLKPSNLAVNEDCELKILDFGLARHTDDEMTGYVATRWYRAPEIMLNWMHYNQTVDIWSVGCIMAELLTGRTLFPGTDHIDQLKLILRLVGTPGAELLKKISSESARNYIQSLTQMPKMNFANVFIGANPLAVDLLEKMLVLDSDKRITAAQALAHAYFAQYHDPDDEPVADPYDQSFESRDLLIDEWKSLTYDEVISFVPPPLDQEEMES

Take `O=C(NCCN1CCOCC1)c1ccc2c(c1)C(=O)c1ccc(Nc3ccc(F)c(/C=N/NC(=O)c4cccs4)c3)cc1CC2`: the half-maximal inhibitory concentration (IC50) came out at 29.7 nM in data set [1], 15.5 nM in data set [2] and 276 nM in data set [3]. Also, the TIME in data set [4] amounted to 0.372 h.
In the case of `O=C(NCCN1CCOCC1)c1ccc2c(c1)C(=O)c1ccc(Nc3ccc(F)c(NC(=O)c4cccs4)c3)cc1CC2`, the IC50 is 12 nM in data set [1] and 43 nM in data set [3]. Besides, the TIME in data set [4] is 0.207 h.
Consider `O=C(NCCN1CCOCC1)c1ccc2c(c1)C(=O)c1ccc(Nc3ccc(F)c(/C=N/NC(=O)c4ccc[se]4)c3)cc1CC2`, for which the values for the IC50 in data set [1], in data set [2] and in data set [3] were 16 nM, 30.4 nM and 490 nM, respectively. Moreover, the TIME in data set [4] was found to be 0.281 h.
`O=C(NCCN1CCOCC1)c1ccc2c(c1)C(=O)c1ccc(Nc3ccc(F)c(NC(=O)c4ccc[se]4)c3)cc1CC2`: the IC50 came out at 24.6 nM in data set [1], 4.9 nM in data set [2] and 101 nM in data set [3]. Besides, the TIME in data set [4] was 0.443 h. In addition, in data set [5], the Drug metabolism result is on record as “Metabolite_Notdetected”.
Take `O=C1c2ccc(Nc3ccc(F)cc3F)cc2CCc2ccc(OC[C@H](O)CO)cc21`: the TIME in data set [4] was determined as 0.0244 h.
In the case of `O=C(NCCN1CCOCC1)c1ccc2c(c1)C(=O)c1ccc(Nc3ccc(F)c(/C=N/NC(=O)c4ccccc4)c3)cc1CC2`, the figures for the IC50 in data set [1], in data set [2] and in data set [3] were 19.7 nM, 6.3 nM and 47 nM, respectively. Also, the TIME in data set [4] turned out to be 0.231 h. In addition, the Stability result in data set [6] is reported as “Stable”. In addition, the Drug metabolism result in data set [5] was “Metabolite_Notdetected”.
Regarding `O=C(NCCN1CCOCC1)c1ccc2c(c1)C(=O)c1ccc(Nc3ccc(F)c(NC(=O)c4ccccc4)c3)cc1CC2`, in data set [4], the TIME amounted to 0.0511 h.

As usually defined, the IC50 is the concentration that inhibits the measured activity by half.

Values taken from ChEMBL document CHEMBL4616669, “Bioisosteric Replacement of Arylamide-Linked Spine Residues with N-Acylhydrazones and Selenophenes as a Design Strategy to Novel Dibenzosuberone Derivatives as Type I 1/2 p38α MAP Kinase Inhibitors” (J Med Chem, 2020).
